A selection: hits, their analogues and other compounds. The true share with any hit is near 2.6%.
PRMT1 FP inh: inhibitors of human PRMT1; recombinant PRMT1, activity-based probe fluorescence polarization; inhibition, % at 2.79 µM; actives 1.3% (n = 370,000);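 active = inhibition above about 21% made by adding two undisclosed values, limit read from the data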
SIAE primary: human SIAE inhibition, primary screen; Q9HAT2; SIAE FP-Rh probe binding, fluorescence polarization; inhibition, % at 9.66 µM; actives 0.69% (n = 370,000);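 active = inhibition above a cutoff: mean of compounds within the control limits plus 3 SD of those, cut at about 17% in these data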;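 note: 0% = plate median of compound wells and 100% = probe without SIAE protein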
HTRA1 inh: blocks human HTRA1 serine peptidase; inhibition, % at 5.96 µM; recombinant HTRA1, FP-rhodamine activity-based probe, fluorescence polarization; AID 504803; Q92743; actives 0.5% (n = 340,000); in the data active = inhibition above about 36%;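 note: 0% = enzyme with DMSO and 100% = wells lacking enzyme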
Target sequence (Q92743 whole entry, looked up): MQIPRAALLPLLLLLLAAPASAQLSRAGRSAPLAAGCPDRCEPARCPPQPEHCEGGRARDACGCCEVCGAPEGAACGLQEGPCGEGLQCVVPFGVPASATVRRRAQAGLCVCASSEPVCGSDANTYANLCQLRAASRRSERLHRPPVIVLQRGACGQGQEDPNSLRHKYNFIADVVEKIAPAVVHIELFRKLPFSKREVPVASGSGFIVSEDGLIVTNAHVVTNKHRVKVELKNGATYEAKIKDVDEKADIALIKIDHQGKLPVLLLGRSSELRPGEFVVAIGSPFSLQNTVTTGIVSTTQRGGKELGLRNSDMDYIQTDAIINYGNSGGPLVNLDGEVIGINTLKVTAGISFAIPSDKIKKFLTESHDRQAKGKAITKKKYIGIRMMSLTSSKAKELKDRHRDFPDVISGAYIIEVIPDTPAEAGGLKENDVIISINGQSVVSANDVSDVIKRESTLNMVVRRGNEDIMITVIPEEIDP
TCR-CD3 inh: human TCR-CD3 binding inhibition. actives 0.37% (n = 360,000). inhibition, % at 9.4 µM. AID 651800. TAMRA-labeled TCR probe fluorescence, biochemical;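 note: recombinant mutant TCR 2C K166C tagged with TAMRA read by polarization; 0% = receptor in buffer alone and 100% = receptor with positive control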
ABHD4 inh: inhibitors of mouse ABHD4; Q8VD66; purified mABHD4, FP-Rh probe fluorescence polarization; inhibition, % at 8.92 µM; actives 0.54% (n = 370,000);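 active = inhibition exceeding the mean over every tested compound plus 3 SD, cut at about 30% in these data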;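 note: 0% = plate median of compound wells and 100% = S159A mutant with DMSO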
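assay system = mABHD4 protein | compound dosing = single nominal dose of 8.92 µM, 0.89% DMSO final | read-out basis = percent inhibition of probe binding, normalized to plate controls | schedule = Enzyme–compound pre-incubation 45 min, then probe 60 min, both 25 °C | detection = fluorescence polarization, excitation 525 nm, emission 598 nm, BODIPY TMR filters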
BSA probe FL: counter-screen for TCR-CD3 interaction inhibitors: BSA probe; actives 10% (n = 1,200); TAMRA-labeled BSA probe fluorescence counterscreen; inhibition, % at 9.4 µM; shares compounds with TCR-CD3 inh; in the data active = inhibition above about 23%;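 note: 0% = buffer low control and 100% = reference high control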
TCR-CD3 conf: TCR-CD3 interaction inhibition, confirmation; TAMRA-labeled TCR probe fluorescence binding assay; inhibition, % at 9.4 µM; shares compounds with TCR-CD3 inh; actives 48% (n = 1,200)
An asterisk follows results filed as active. Cut-off read from the data, not from the text of the source, unless noted: active = inhibition above about 19%; inactive = the rest.

Results for CC(=O)Nc1n[nH]c(=S)s1 ?
PRMT1 FP inh: 8.0; SIAE primary: 9.7; HTRA1 inh: -0.7; TCR-CD3 inh: 2.1; ABHD4 inh: 7.2

Results for O=C(Nc1nc(-c2ccco2)c(-c2ccco2)s1)c1cnccn1 ?
PRMT1 FP inh: 36.8*; SIAE primary: 13.5; TCR-CD3 inh: 38.4*; ABHD4 inh: 23.2; BSA probe FL: -0.3; TCR-CD3 conf: 14.6

How did O=S(=O)(c1ccc2nc(-c3ccccc3)[nH]c2c1)N1CCN(c2ccc(Cl)cc2)CC1 do in these assays?
PRMT1 FP inh: -0.7; SIAE primary: -40.3; HTRA1 inh: -13.9; TCR-CD3 inh: 38.5*; ABHD4 inh: -21.6; BSA probe FL: -5.1; TCR-CD3 conf: 9.8

What do the screens show for `COc1cc(C(=O)NC2CCCCN(Cc3ccc(Cl)cc3)C2=O)cc(OC)c1OC` (stereo not given)?
PRMT1 FP inh: 1.8; SIAE primary: 6.5; ABHD4 inh: 1.9

How did COCCCN1C(=O)[C@H](CC(=O)N2CCOCC2)[C@]2(C(=O)OC)CCCCC=C12 do in these assays?
PRMT1 FP inh: 1.9; SIAE primary: -1.1; ABHD4 inh: 0.4

Results for O=C(Nc1ccncc1)C1COc2ccccc2O1 (stereo not given) ?
PRMT1 FP inh: 0.0; SIAE primary: 5.9; HTRA1 inh: 4.3; TCR-CD3 inh: 0.7; ABHD4 inh: 0.1

How did CCn1c(COc2ccc(Cl)cc2)nnc1SCC(=O)Nc1ccc(Oc2ccccc2)cc1 do in these assays?
PRMT1 FP inh: 1.3; SIAE primary: 3.5; ABHD4 inh: 3.3

What do the screens show for `Cc1nn(CC(=O)NC2CCS(=O)(=O)C2)c(C)c1[N+](=O)[O-]` (stereo not given)?
PRMT1 FP inh: -5.3; SIAE primary: 5.8; HTRA1 inh: 4.0; TCR-CD3 inh: 26.8*; ABHD4 inh: 6.3; BSA probe FL: 2.5; TCR-CD3 conf: -1.0

What do the screens show for `Cc1oc(-c2cccc(Cl)c2)nc1CS(=O)(=O)CC(=O)NCCN1CCCC1`?
PRMT1 FP inh: 8.2; SIAE primary: -4.3; HTRA1 inh: -7.0; TCR-CD3 inh: 21.2*; ABHD4 inh: 4.7; BSA probe FL: 5.3; TCR-CD3 conf: 7.7

How did Fc1ccccc1-c1nc(N2CCCCC2)c2ccccc2n1 do in these assays?
PRMT1 FP inh: -0.2; SIAE primary: -4.7; HTRA1 inh: -9.8; TCR-CD3 inh: 27.9*; ABHD4 inh: 1.8; BSA probe FL: 14.2; TCR-CD3 conf: 6.6

Results for O=C(NCCN1CCOCC1)c1ccccc1Cl ?
PRMT1 FP inh: -8.1; SIAE primary: 13.4; HTRA1 inh: 1.5; TCR-CD3 inh: 4.8; ABHD4 inh: -1.2

How did COc1ccc([C@H]2CC(=O)C[C@@H](CCn3cc(Cc4ccccc4)nn3)O2)cc1 do in these assays?
PRMT1 FP inh: -5.6; SIAE primary: -1.8; TCR-CD3 inh: 23.9*; ABHD4 inh: -3.1; BSA probe FL: 7.5; TCR-CD3 conf: 5.8

How did C/C(=N\NC(=S)NCC(C)(C)C)c1cc(F)cc(F)c1O do in these assays?
PRMT1 FP inh: 4.2; SIAE primary: 2.8; HTRA1 inh: 34.9; TCR-CD3 inh: 26.7*; ABHD4 inh: 7.8; BSA probe FL: -10.9; TCR-CD3 conf: 1.2

How did S=c1[nH]cc(-c2ccc(Cl)cc2)n1Cc1ccccc1 do in these assays?
PRMT1 FP inh: 9.8; SIAE primary: 3.1; HTRA1 inh: 0.3; TCR-CD3 inh: 6.0; ABHD4 inh: -5.6

What do the screens show for `CC(C)Cc1nnc(NC(=O)CCC(=O)NC2CCCCC2)s1`?
PRMT1 FP inh: 1.8; SIAE primary: 3.2; HTRA1 inh: 3.9; TCR-CD3 inh: 20.4*; ABHD4 inh: 4.6; BSA probe FL: -2.1; TCR-CD3 conf: -1.1

Results for COC(=O)C[C@@H]1CC[C@@H]2[C@H](COc3ccc(NC(=O)c4cccc(OC)c4)cc3C(=O)N2C)O1 ?
PRMT1 FP inh: 3.3; SIAE primary: -2.8; ABHD4 inh: 6.3

What do the screens show for `COc1ccc(CNC2CCC23CCC(C)CC3)cc1` (stereo not given)?
PRMT1 FP inh: 1.7; SIAE primary: -0.7; ABHD4 inh: 1.1

What do the screens show for `CCOC(=O)c1sc(NC(=O)C(CC)OC(=O)c2ccco2)nc1C` (stereo not given)?
PRMT1 FP inh: -1.5; SIAE primary: -12.1; HTRA1 inh: -4.8; TCR-CD3 inh: 19.4*; ABHD4 inh: -4.6; BSA probe FL: -1.3; TCR-CD3 conf: -0.9

Results for COC(=O)c1ccccc1Nc1ccccc1 ?
PRMT1 FP inh: 1.5; SIAE primary: 3.1; HTRA1 inh: -5.1; TCR-CD3 inh: -4.7; ABHD4 inh: 1.3

How did COc1ccccc1NC(=O)NNC(=O)c1cc2ccccc2cc1O do in these assays?
PRMT1 FP inh: 0.7; SIAE primary: 13.3; HTRA1 inh: 33.0; TCR-CD3 inh: 19.3*; ABHD4 inh: 7.8; BSA probe FL: -5.8; TCR-CD3 conf: 22.8*

How did CCCCC(=O)NC(c1cccc([N+](=O)[O-])c1)c1ccc2cccnc2c1O (stereo not given) do in these assays?
PRMT1 FP inh: -4.1; SIAE primary: 5.7; HTRA1 inh: 27.2; TCR-CD3 inh: -1.8; ABHD4 inh: -8.3

What do the screens show for `CCCC(=O)NC(c1ccc(N(C)C)cc1)c1ccc2cccnc2c1O` (stereo not given)?
PRMT1 FP inh: 0.3; SIAE primary: 10.1; HTRA1 inh: 35.1; TCR-CD3 inh: -11.2; ABHD4 inh: 16.3

What do the screens show for `Nc1ccc(Oc2ccc(N)c([N+](=O)[O-])c2)cc1[N+](=O)[O-]`?
PRMT1 FP inh: 9.7; SIAE primary: 2.7; HTRA1 inh: 5.0; TCR-CD3 inh: -1.8; ABHD4 inh: 3.4

Results for COc1ccc([N+](=O)[O-])cc1NC(=S)NC(NC(=O)C(c1ccccc1)c1ccccc1)C(Cl)(Cl)Cl (stereo not given) ?
PRMT1 FP inh: -2.8; SIAE primary: -66.2; HTRA1 inh: -83.4; TCR-CD3 inh: 74.4*; ABHD4 inh: -88.8; BSA probe FL: 33.0*; TCR-CD3 conf: 58.8*

Results for CCOC(=O)N1CCN(C(=O)C[C@H]2C(=O)N(CCCOC)C3=CCCCC[C@]32C(=O)OC)CC1 ?
PRMT1 FP inh: -1.3; SIAE primary: 14.7; ABHD4 inh: 7.6

How did Cc1ccc(CN2CCCCC(NC(=O)c3ccc(F)c(F)c3)C2=O)cc1 (stereo not given) do in these assays?
PRMT1 FP inh: 3.3; SIAE primary: 0.4; ABHD4 inh: -1.7

How did NC(=O)CCC1NC(=S)N(Cc2ccccc2)C1=O (stereo not given) do in these assays?
PRMT1 FP inh: 5.0; SIAE primary: 3.3; HTRA1 inh: -1.5; TCR-CD3 inh: 34.0*; ABHD4 inh: 0.8; BSA probe FL: 12.5; TCR-CD3 conf: 44.5*

How did C[C@]12c3[nH]c4ccc(Cl)cc4c3CCN1C(=O)[C@@H](CC(=O)NCCN1CCOCC1)C[C@@H]2C(=O)N1CCCCC1 do in these assays?
PRMT1 FP inh: -0.1; SIAE primary: -2.8; HTRA1 inh: 2.9; TCR-CD3 inh: 36.5*; ABHD4 inh: 4.2; BSA probe FL: 3.4; TCR-CD3 conf: 1.8

Bioassay records deposited in PubChem BioAssay by The Scripps Research Institute Molecular Screening Center.
